Measured values of several laboratories.
Values after ≈ are worked out from the molar mass of the structure shown.
Organism: Enterococcus faecalis
Observed: microbial growth

| Compound | technique | strain | notes | MIC [µg/mL] |
| --- | --- | --- | --- | --- |
| CCCCCCCCCCCC(=O)C(F)(F)P(=O)(O)O |  | ATCC33186 |  | 100 (≈ 318 µM) |
| CCCCCCCCCCCCCCCC(=O)NS(=O)(=O)OC1CCNCC1 | broth dilution | ATCC33186 |  | 12.5 (≈ 29.9 µM) |
| CCCCCCCCCCCC(=O)CP(=O)(O)O |  | ATCC33186 |  | 25 (≈ 89.8 µM) |
| CN[C@@H]1[C@H](O)[C@H](NC)[C@H]2O[C@@]3(O)C(=O)C[C@@H](C)O[C@H]3O[C@@H]2[C@H]1O | broth dilution | ATCC33186 |  | 50 (≈ 150 µM) |
| C=C(NC(=O)C(=C)NC(=O)c1csc(C2=N[C@@H]3c4csc(n4)[C@H]4NC(=O)c5csc(n5)[C@H]([C@](C)(O)[C@@H](C)O)NC(=O)[C@H]5CSC(=N5)/C(=C/C)NC(=O)[C@H]([C@@H](C)O)NC(=O)c5csc(n5)[C@]3(CC2)NC(=O)[C@H](C)NC(=O)C(=C)NC(=O)[C@H](C)NC(=O)[C@H]([C@@H](C)CC)N[C@@H]2C=Cc3c([C@H](C)O)cc(nc3[C@H]2O)C(=O)O[C@@H]4C)n1)C(N)=O |  |  |  | 0.12 (≈ 0.0721 µM) |
| CCCCCCCCCCCCCCCC(=O)NS(=O)(=O)OC | broth dilution | ATCC33186 |  | 50 (≈ 143 µM) |
| CCCCCCCCCCCCCCCC(=O)C(F)(F)P(=O)(O)O |  | ATCC33186 |  | 100 (≈ 270 µM) |
| COc1ccc2cc1Oc1cc(ccc1OC)CCC(N[C@@H]1CCCc3ccccc31)CCCC2 (stereo partly shown) | broth dilution | ATCC33186 |  | > 100 |
| CCCCCCCCCCCCCCCC(=O)NS(=O)(=O)Oc1cccc(Cl)c1 | broth dilution | ATCC33186 |  | 1.6 (≈ 3.59 µM) |
| Cc1cc(Cl)ccc1-c1ccc(/C=C2\SC(=S)N(CC(=O)O)C2=O)o1 | broth dilution | VRE | drug-resistant strain | 1 to 8 (≈ 2.54 to 20.3 µM) |
